# Compound activity: PubChem BioAssay, several laboratories
# Only some compounds are listed: those with a hit (about 2% of all), similar ones and a draw of the others.
# FLuc stim CS – firefly luciferase counter-screen for stimulation assays; P08659; AID 1027; 200,000 tested, under 10 active; ATPlite luciferase biochemical, luminescence, 10 min; 0 = ATP-free wells, 1 = DMSO control; activation factor at 10 µM;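 active means luciferase activation factor, scaled between plate controls, of at least 2 with compound at 10 µM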
# Target sequence (P08659 whole entry, looked up): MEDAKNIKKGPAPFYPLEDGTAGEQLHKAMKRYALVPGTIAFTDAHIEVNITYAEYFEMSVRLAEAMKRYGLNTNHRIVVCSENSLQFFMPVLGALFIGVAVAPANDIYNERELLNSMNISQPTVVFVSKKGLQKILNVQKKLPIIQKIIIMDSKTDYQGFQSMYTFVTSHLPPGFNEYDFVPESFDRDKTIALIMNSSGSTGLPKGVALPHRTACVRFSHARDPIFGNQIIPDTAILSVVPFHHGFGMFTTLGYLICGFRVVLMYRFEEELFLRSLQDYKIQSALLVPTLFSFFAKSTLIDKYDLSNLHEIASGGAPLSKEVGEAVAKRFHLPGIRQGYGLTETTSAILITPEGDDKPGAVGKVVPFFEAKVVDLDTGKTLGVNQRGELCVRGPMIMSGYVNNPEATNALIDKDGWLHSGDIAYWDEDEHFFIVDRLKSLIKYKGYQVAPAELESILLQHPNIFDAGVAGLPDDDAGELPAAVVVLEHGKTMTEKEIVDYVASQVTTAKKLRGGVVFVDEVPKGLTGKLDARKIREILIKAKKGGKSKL
#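 System: Luciferase/luciferin detection reagent, cell-free biochemical luciferase assay | Medium: PBS buffer for ATP | Dosing: Test compounds dosed from 2 mM stocks in 100% DMSO | Timing: 10 min at ambient temperature | Signal: Luminescence measurement of luciferase light output | Evaluation: Luciferase activation, seen as luminescence increase over controls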
# FLuc inhib CS – counter-screen for luciferase assay inhibitors: firefly luciferase inhibition | P08659 | ATPLite firefly luciferase biochemical luminescence, 10 min | inhibition, % at 10 µM | 200,000 compounds, 1.5% hits;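 active means inhibition above about 50% when tested at 10 µM, limit read from the data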
# HSP90 inh – HSP90 refolding inhibition in rabbit reticulocyte lysate; luciferase refolding luminescence, 3 h; inhibition, % at 5.6 µM; 290,000 compounds, 0.91% hits; AID 1789;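 active means inhibition above the screen-wide mean plus 3 SD, computed separately per campaign, cut at about 16% in these data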;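 further: 0% = DMSO wells and 100% = 60 µM geldanamycin wells; inhibitors lower the luminescence because luciferase stays unfolded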
# C8 TRAIL sens – caspase-8 TRAIL sensitization | inhibition (viability loss, TRAIL sensitization), % at 10 µM | NB7+C8 cells + TRAIL, ATPlite viability luminescence | AID 624354 | 360,000 compounds, 1% hits;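 active means compounds causing at least 50% loss of cell viability in the single-dose screen, relative to plate controls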
# PPC-1+TRAIL kill – compounds killing PPC-1 cancer cells with TRAIL present (potentiator screen, no TRAIL-free arm); 220,000 compounds, 0.41% hits; PPC-1 cells + TRAIL, ATPLite viability luminescence; cell killing (% activity), % at 4 µM or 5 µM;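 active means cell killing above 50% in the first pass at 4 µM, then a duplicate retest at 5 µM averaging 50% or more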;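 further: plate controls were cells with TRAIL plus DMSO for no effect and medium-only wells lacking cells for full effect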
# PPC-1 tox – kills PPC-1 cells; shares compounds with PPC-1+TRAIL kill; PPC-1 viability, ATPlite luminescence, overnight; cytotoxicity, % at 5 µM; 1,200 compounds, 50% hits; AID 1447;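 active means reconfirmed compounds whose average cytotoxicity reaches 50% or more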;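 further: 0% = DMSO-treated cells and 100% = wells holding medium but no cells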
# * marks the source's active call; other numbers are inactive results; · = no result shown.
SMILES,FLuc stim CS,FLuc inhib CS,HSP90 inh,C8 TRAIL sens,PPC-1+TRAIL kill,PPC-1 tox
Cc1ccc(-c2nc3ncccc3o2)cc1NC(=O)c1ccc2c(c1)OCO2,·,·,·,-3,·,·
CCC(C)(C)c1ccc(OCCCC[n+]2cccc(C)c2)c(C(C)(C)CC)c1,1.1,-7,7,14,35,37
CC(C)(C)c1nc2scc(-c3ccc(Cl)cc3)c2c(=O)o1,1.1,-6,8,13,-5,-2
C[C@@H]1CN([C@H](C)CO)C(=O)CCCn2cc(nn2)CO[C@H]1CN(C)C(=O)c1ccc2ccn(C)c2c1,·,·,·,2,·,·
Cc1cccc(-n2ncc3c(N(C)C4CCCCC4)ncnc32)c1,·,·,·,88*,80*,82*
CCOC(=O)c1sc(NC(=O)c2cccs2)cc1C,0.3,71*,-4,49,60*,60*
COc1ccccc1CNC(=O)COC(=O)c1cnc(C)cn1,·,·,·,-15,·,·
CCC(=O)Nc1cc2nn(-c3ccc(OC)cc3)nc2cc1C,0.3,69*,4,59*,58*,49
O=C(Nc1cccc(Br)c1)c1cc2ccccc2o1,0.7,32,2,11,15,·
COc1ccc(Cl)cc1NC(=O)N1CCN(S(C)(=O)=O)CC1,1,-4,-2,10,5,-9
CC(C)CN(C)C(=O)CC1C(=O)NCCN1C (stereo unspecified),1.1,-6,-2,-9,8,·
CCOC(=O)[C@@H]1[C@H]2COc3cc(OC)ccc3[C@@H]2N2C(=O)N(c3ccc(F)cc3)C(=O)[C@@]12C,·,·,·,-13,·,·
COc1cccc(-c2nnn(CC(=O)Nc3cc(OC)c(NC(=O)c4ccco4)cc3OC)n2)c1,1,-1,-1,-3,8,19
COc1ccccc1/C=C/C(=O)OCC(=O)Nc1ccc2c(c1)OCCO2,·,·,·,-17,·,·
C=CCOc1c(CNc2cccc(C(=O)O)c2)cccc1OCC,1,0,-4,-24,14,·
O=C(CCCCn1c(=O)c2ccccc2n(Cc2ccc(F)cc2)c1=O)NCc1ccco1,1,-4,3,15,-4,2
CCOCCCNC(=O)C1CCN(S(=O)(=O)c2ccc(C)cc2)CC1,1.1,-5,-2,-16,-9,-12
CCC(=O)c1ccc(OCC(=O)OCC(=O)N(CCC#N)c2ccc3c(c2)OCCO3)cc1,·,·,·,-9,·,·
COc1ccc2oc(C(=O)Nc3nc4ccccc4[nH]3)c(C)c2c1,·,·,5,69*,59*,54*
CC(NC(=O)NC(=O)c1cccc(Cl)c1)c1ccccc1 (stereo unspecified),·,·,9,1,·,·
Cc1cc(Cl)n2nc(C)c(-c3ccc(Cl)cc3)c2n1,1,-4,-2,41,54*,34
C/C(=N/NC(=O)c1cc(C2CC2)[nH]n1)c1cccs1,0.2,84*,11,67*,60*,50
Cc1cccc(C(=O)Nc2ccc(O)cc2C(=O)O)c1,0.8,24,-2,2,2,·
Cc1ccc(-c2cc(C(=O)N/N=C\c3cnn(C)c3C)c3ccccc3n2)cc1C,0.5,50,1,46,53*,45
CCc1ccc(NS(=O)(=O)c2c(C(=O)N3CCCCCC3)c(C)n(C)c2C)cc1,·,·,1,6,·,·
SMILES,FLuc stim CS,FLuc inhib CS,HSP90 inh,C8 TRAIL sens,PPC-1+TRAIL kill,PPC-1 tox
O=C(Nc1ccccc1C(=O)N/N=C/c1ccncc1)c1ccccc1,0,96*,12,89*,80*,82*
O=C(Nc1ccc([N+](=O)[O-])cc1)C(=O)Nc1cccc(C(=O)O)c1,·,·,78*,86*,75*,70*
CN(C)c1ccc(/C=C/c2cc[n+](C)cc2)cc1,1,-1,2,9,9,·
CCNC(=S)NNC(=O)c1cc(-c2cccc(C)c2)nc2ccccc12,0.1,89*,2,61*,66*,65*
CC(=O)/C(N=Nc1ccc2c(c1)OCO2)=C(\C)O,0.8,16,-4,8,23,·
CCOc1ccc(C2C(C#N)=C(N)SC(N)=C2C#N)cc1OCC,1.1,-11,·,18,5,9
Cc1nc2cc(Nc3nnc(-c4ccccc4)c4ccccc34)ccc2n1C,0.1,92*,5,75*,71*,70*
COc1ccc(/C=N\n2nnc3ccccc32)cc1,0.3,69*,29*,55*,39,36
COc1ccc(/C=N/n2c(C)nc3ccccc3c2=O)cc1,·,·,0,-2,·,·
CCC(=O)N1CCc2cc(S(=O)(=O)CCC(=O)NCCc3ccccc3)ccc21,1.1,-6,1,-13,10,·
O=C(Nc1nc2ccccc2[nH]1)c1cc2ccccc2o1,0.3,75*,6,66*,68*,69*
CCOC(=O)CC(NC(=O)C1c2ccccc2Oc2ccccc21)c1ccccc1Cl (stereo unspecified),1.1,-6,4,1,-20,·
Cc1ccc(S(=O)(=O)N2CCN(C(=O)CNC(=O)c3ccc(Cl)cc3)CC2)cc1,·,·,·,-5,·,·
CCCn1c(N)c(C(=O)COC(=O)CCNS(=O)(=O)c2ccccc2F)c(=O)[nH]c1=O,·,·,·,0,·,·
Cc1ccccc1N=Cc1cccc(O)c1O,1,4,5,7,18,·
CCC(=O)Nc1sccc1C(=O)OC,1,0,6,8,-4,-1
CCc1ccc(N2CC(C(=O)Nc3ccc(S(=O)(=O)NCC4CCCO4)cc3)CC2=O)cc1 (stereo unspecified),·,·,-2,0,·,·
COc1ccccc1-[n+]1c(C)cc(/C=C2\Sc3ccccc3N2C)cc1C,·,·,0,84*,82*,82*
CC[C@@]1(O)C(=O)OCc2c1cc1n(c2=O)Cc2cc3c(N)cccc3nc2-1,·,·,·,15,32,32
Cc1ccc(-n2nc3c(N4CCC(C(=O)NCc5ccccc5C)CC4)nnc(C)c3c2C)cc1,·,·,2,2,·,·
Cc1ccc(C(O)(C(=O)NN(C(=O)c2ccccc2)c2ccccc2)c2ccc(C)cc2)cc1,1,0,0,-7,5,·
Cn1nc(N)c2ncc(-c3ccc(Cl)cc3)nc21,·,·,·,20,·,·
C[C@H]1CN([C@@H](C)CO)C(=O)CCCn2nncc2CO[C@@H]1CN(C)C(=O)NC1CCCCC1,·,·,·,-2,·,·
O=S(=O)(c1ccccc1)c1nnn2c1nc(NC1CCN(Cc3ccccc3)CC1)c1cc(Cl)ccc12,·,·,4,40,·,·
COc1cc(/C=C2\CCc3c2nc2ccccc2c3C(=O)O)cc(OC)c1OC,·,·,1,57*,52*,54*
SMILES,FLuc stim CS,FLuc inhib CS,HSP90 inh,C8 TRAIL sens,PPC-1+TRAIL kill,PPC-1 tox
COCCOC(=O)CSc1ncccc1-c1nc2cc(C)c(C)cc2[nH]1,0.3,75*,0,65*,57*,59*
C/C(=N\Nc1cccc2cccnc12)c1ccccn1,0.1,87*,7,75*,48,44
CC(C)(C)c1ccc(C(=O)N/C(N)=N/c2nc3ccccc3o2)cc1,1,-4,7,6,6,·
COc1cccc(OC)c1C1=CC(=O)C[C@H](c2ccc3c(c2)OCO3)C1,·,·,·,18,·,·
COc1ccc(N2CCN(c3nc(=S)n(-c4ccccc4)c(C)c3C(C)=O)CC2)cc1,1.1,-6,5,22,-7,8
O=C1CCC(=O)N1c1nc2nc(-c3ccccc3)cc(-c3ccccc3)n2n1,1,3,-4,3,11,-6
Cc1nc2cc(NC(=O)Nc3nccs3)ccc2n1C,0.2,81*,5,66*,54*,51*
